Measurements reported in ChEMBL document CHEMBL1157589, “Antifungal 3,5-disubstituted furanones: From 5-acyloxymethyl to 5-alkylidene derivatives” (Bioorg Med Chem, 2010).
Converted amounts (≈) assume the structure as drawn. The source made the active and inactive calls. No cut-off for these calls is given here.

Key:
Candida albicans [1] = assay: Antifungal activity against Candida albicans ATCC 44859 after 48 hrs by microdilution method; type: functional; details: ATCC 44859, 48 h
Procedure, shortened: (§1)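 Yeasts held on Sabouraud dextrose agar. MIC by NCCLS M27-A broth microdilution in RPMI 1640 with L-glutamine, buffered with 0.165 M MOPS to pH 7.0. Compounds in DMSO (≤2% final), twofold dilutions 500–0.48. Final inoculum 5 × 10³ ± 0.2 cfu mL⁻¹. Incubated at 35 °C; absorbance at 540 nm read at 24 and 48 h. MIC is 80% growth inhibition versus control; run twice in duplicate.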

Candida albicans [2] = assay: Antifungal activity against Candida albicans ATCC 90028 after 24 hrs by microdilution method; type: functional; details: ATCC 90028, 24 h; procedure, shortened: as §1
Candida albicans [3] = assay: Antifungal activity against Candida albicans ATCC 90028 after 48 hrs by microdilution method; type: functional; details: ATCC 90028, 48 h; procedure, shortened: as §1
Candida parapsilosis [4] = assay: Antifungal activity against Candida parapsilosis ATCC 22019 after 24 hrs by microdilution method; type: functional; details: Lodderomyces parapsilosis, ATCC 22019, 24 h; procedure, shortened: as §1
Candida parapsilosis [5] = assay: Antifungal activity against Candida parapsilosis ATCC 22019 after 48 hrs by microdilution method; type: functional; details: Lodderomyces parapsilosis, ATCC 22019, 48 h; procedure, shortened: as §1
Pichia kudriavzevii [6] = assay: Antifungal activity against Candida krusei ATCC 6258 after 24 hrs by microdilution method; type: functional; details: ATCC 6258, 24 h; procedure, shortened: as §1
Pichia kudriavzevii [7] = assay: Antifungal activity against Candida krusei ATCC 6258 after 48 hrs by microdilution method; type: functional; details: ATCC 6258, 48 h; procedure, shortened: as §1
Pichia kudriavzevii [8] = assay: Antifungal activity against Candida krusei E28 after 24 hrs by microdilution method; type: functional; details: E28, 24 h; procedure, shortened: as §1
Pichia kudriavzevii [9] = assay: Antifungal activity against Candida krusei E28 after 48 hrs by microdilution method; type: functional; details: E28, 48 h; procedure, shortened: as §1
Candida tropicalis [10] = assay: Antifungal activity against Candida tropicalis 156 after 24 hrs by microdilution method; type: functional; details: Candida tropicalis, 156, 24 h; procedure, shortened: as §1
Candida tropicalis [11] = assay: Antifungal activity against Candida tropicalis 156 after 48 hrs by microdilution method; type: functional; details: Candida tropicalis, 156, 48 h; procedure, shortened: as §1
Nakaseomyces glabratus [12] = assay: Antifungal activity against Candida glabrata 20/I after 24 hrs by microdilution method; type: functional; procedure, shortened: as §1
Nakaseomyces glabratus [13] = assay: Antifungal activity against Candida glabrata 20/I after 48 hrs by microdilution method; type: functional; procedure, shortened: as §1
Clavispora lusitaniae [14] = assay: Antifungal activity against Candida lusitaniae 2446/I after 24 hrs by microdilution method; type: functional; procedure, shortened: as §1
Clavispora lusitaniae [15] = assay: Antifungal activity against Candida lusitaniae 2446/I after 48 hrs by microdilution method; type: functional; procedure, shortened: as §1
Trichosporon beigelii [16] = assay: Antifungal activity against Trichosporon beigelii 1188 after 24 hrs by microdilution method; type: functional; details: Trichosporon beigelii, 1188, 24 h; procedure, shortened: as §1
Trichosporon beigelii [17] = assay: Antifungal activity against Trichosporon beigelii 1188 after 48 hrs by microdilution method; type: functional; details: Trichosporon beigelii, 1188, 48 h; procedure, shortened: as §1
Aspergillus fumigatus [18] = assay: Antifungal activity against Aspergillus fumigatus 231 after 24 hrs by microdilution method; type: functional; details: Aspergillus fumigatus, 231, 24 h
Procedure, shortened: (§2)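 Filamentous strains held on Sabouraud dextrose agar. NCCLS M27-A broth microdilution in RPMI 1640 with L-glutamine and 0.165 M MOPS, pH 7.0. DMSO diluent ≤2% final; twofold dilutions 500–0.48. Inoculum 5 × 10³ ± 0.2 cfu mL⁻¹ final.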

Aspergillus fumigatus [19] = assay: Antifungal activity against Aspergillus fumigatus 231 after 48 hrs by microdilution method; type: functional; details: Aspergillus fumigatus, 231, 48 h; procedure, shortened: as §2
Lichtheimia corymbifera [20] = assay: Antifungal activity against Absidia corymbifera 272 after 24 hrs by microdilution method; type: functional; details: Lichtheimia corymbifera, 272, 24 h; procedure, shortened: as §2
Lichtheimia corymbifera [21] = assay: Antifungal activity against Absidia corymbifera 272 after 48 hrs by microdilution method; type: functional; details: Lichtheimia corymbifera, 272, 48 h; procedure, shortened: as §2
[22] = tested on: Trichophyton mentagrophytes; assay: Antifungal activity against Trichophyton mentagrophytes 445 after 72 hrs by microdilution method; type: functional; details: Trichophyton mentagrophytes, 445, 72 h
Procedure, shortened: (§3)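 Dermatophyte held on Sabouraud dextrose agar. M27-A microdilution in MOPS-buffered (0.165 M, pH 7.0) RPMI 1640 with L-glutamine. DMSO ≤2% final; twofold dilutions 500–0.48. Inoculum 5 × 10³ ± 0.2 cfu mL⁻¹ final. Incubated at 35 °C; MIC read visually at 72 and 120 h as 80% inhibition of control growth; determined twice in duplicate.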

[23] = tested on: Trichophyton mentagrophytes; assay: Antifungal activity against Trichophyton mentagrophytes 445 after 120 hrs by microdilution method; type: functional; details: Trichophyton mentagrophytes, 445, 120 h; procedure, shortened: as §3
L1210 = assay: Cytostatic activity against mouse L1210 cells after 72 hrs by XTT assay; type: functional, cell-based
Procedure, shortened: (§4)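 Leukemia cells (L1210 ATCC CCL 219, CCRF-CEM ATCC CCL 119, HL-60 ATCC CCL 240) grown in 24-well plates in RPMI 1640 with fetal calf serum. Growth assessed 72 h after drug addition. Viability measured by XTT spectrophotometric assay; potency given as IC50.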

HL-60 = assay: Cytostatic activity against human HL60 cells after 72 hrs by XTT assay; type: functional, cell-based; procedure, shortened: as §4
CCRF-CEM [24] = assay: Cytostatic activity against human CCRF-CEM cells after 72 hrs by XTT assay; type: functional, cell-based; procedure, shortened: as §4
CCRF-CEM [25] = assay: Cell cycle arrest in human CCRF-CEM cells assessed as increase in accumulation at G1 phase at 2.5 umol/L after 72 hrs by FACS analysis; type: functional, cell-based
Procedure, shortened: (§5)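 CCRF-CEM cells cultured with compound at 2.5 µmol/L. At the 72 h growth endpoint, cells ethanol-fixed and stained with propidium iodide in RNase A-containing buffer. Cell-cycle distribution analysed by flow cytometry against untreated control cells.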

CCRF-CEM [26] = assay: Cell cycle arrest in human CCRF-CEM cells assessed as increase in accumulation at S phase at 2.5 umol/L after 72 hrs by FACS analysis; type: functional, cell-based; procedure, shortened: as §5
CCRF-CEM [27] = assay: Cell cycle arrest in human CCRF-CEM cells assessed as decrease in accumulation at G2/M phase at 2.5 umol/L after 72 hrs by FACS analysis; type: functional, cell-based; procedure, shortened: as §5
CCRF-CEM [28] = assay: Induction of apoptosis in human CCRF-CEM cells assessed as necrotic cells at 2.5 umol/L after 72 hrs by annexin-V FITC staining-based flow cytometry; type: functional
Procedure, shortened: (§6)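 CCRF-CEM cells grown with compound at 2.5 µmol/L alongside untreated controls. Apoptotic and necrotic populations detected by flow cytometry using an Annexin V-FITC apoptosis kit, following the manufacturer's protocol.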

CCRF-CEM [29] = assay: Induction of apoptosis in human CCRF-CEM cells assessed as loss of cellular plasma membrane integrity at 2.5 umol/L after 72 hrs by annexin-V FITC staining-based flow cytometry; type: functional, cell-based; procedure, shortened: as §6
CCRF-CEM [30] = assay: Induction of apoptosis in human CCRF-CEM cells assessed as loss of cellular […] membrane integrity at 2.5 umol/L after 72 hrs by annexin-V FITC staining-based flow cytometry; type: functional, cell-based; procedure, shortened: as §6
Candida albicans [31] = assay: Antifungal activity against Candida albicans ATCC 44859 after 24 hrs by microdilution method; type: functional; details: ATCC 44859, 24 h; procedure, shortened: as §1
HeLa S3 = assay: Cytostatic activity against human HeLaS3 cells after 48 hrs by XTT assay
[32] = Chemical stability in tetrahydrofuran solution at 4.7 mg after 24 hrs in room temperature by HPLC analysis; type: physicochemical
[33] = Chemical stability in DMSO solution at 4.7 mg after 24 hrs in room temperature by HPLC analysis; type: physicochemical

MIC80 (Candida albicans [1]) | MIC80 (Candida albicans [2]) | MIC80 (Candida albicans [3]) | MIC80 (Candida parapsilosis [4]) | MIC80 (Candida parapsilosis [5]) | MIC80 (Pichia kudriavzevii [6]) | MIC80 (Pichia kudriavzevii [7]) | MIC80 (Pichia kudriavzevii [8]) | MIC80 (Pichia kudriavzevii [9]) | MIC80 (Candida tropicalis [10]) | MIC80 (Candida tropicalis [11]) | MIC80 (Nakaseomyces glabratus [12]) | MIC80 (Nakaseomyces glabratus [13]) | MIC80 (Clavispora lusitaniae [14]) | MIC80 (Clavispora lusitaniae [15]) | MIC80 (Trichosporon beigelii [16]) | MIC80 (Trichosporon beigelii [17]) | MIC80 (Aspergillus fumigatus [18]) | MIC80 (Aspergillus fumigatus [19]) | MIC80 (Lichtheimia corymbifera [20]) | SMILES | also measured
1.95 µM (≈ 0.49 µg/mL) | 3.9 µM (≈ 0.979 µg/mL) | 7.81 µM (≈ 1.96 µg/mL) | 7.81 µM (≈ 1.96 µg/mL) | 15.6 µM (≈ 3.92 µg/mL) | 7.81 µM (≈ 1.96 µg/mL) | 7.81 µM (≈ 1.96 µg/mL) | 7.81 µM (≈ 1.96 µg/mL) | 7.81 µM (≈ 1.96 µg/mL) | 7.81 µM (≈ 1.96 µg/mL) | 15.6 µM (≈ 3.92 µg/mL) | 1.95 µM (≈ 0.49 µg/mL) | 1.95 µM (≈ 0.49 µg/mL) | 7.81 µM (≈ 1.96 µg/mL) | 15.6 µM (≈ 3.92 µg/mL) | 3.9 µM (≈ 0.979 µg/mL) | 15.6 µM (≈ 3.92 µg/mL) | 1.95 µM (≈ 0.49 µg/mL) | 7.81 µM (≈ 1.96 µg/mL) | 31.2 µM (≈ 7.85 µg/mL) | C=C1C=C(c2ccc(Br)cc2)C(=O)O1 | MIC80 (Lichtheimia corymbifera [21]): 125 µM (≈ 31.4 µg/mL); MIC80 [22]: 1.95 µM (≈ 0.49 µg/mL); MIC80 [23]: 3.9 µM (≈ 0.979 µg/mL); IC50 (L1210; Mus musculus, L1210, 72 h, read-out: IC50): 21 µM; IC50 (HL-60; Homo sapiens, HL-60, 72 h, read-out: IC50): 18 µM; IC50 (CCRF-CEM [24]; Homo sapiens, CCRF-CEM, 72 h, read-out: IC50): 2.52 µM; Activity (CCRF-CEM [25]): Active; Activity (CCRF-CEM [26]): Active; Activity (CCRF-CEM [27]): Active; Activity (CCRF-CEM [28]): > 80%; Activity (CCRF-CEM [29]): Active; Activity (CCRF-CEM [30]): Active; MIC80 (Candida albicans [31]): 0.49 µM (≈ 0.123 µg/mL); IC50 (HeLa S3; Homo sapiens, HeLa S3, 48 h, read-out: IC50): 2.09 µM
1.95 µM (≈ 0.607 µg/mL) | 3.9 µM (≈ 1.21 µg/mL) | 3.9 µM (≈ 1.21 µg/mL) | 3.9 µM (≈ 1.21 µg/mL) | 15.6 µM (≈ 4.86 µg/mL) | 3.9 µM (≈ 1.21 µg/mL) | 7.81 µM (≈ 2.43 µg/mL) | 7.81 µM (≈ 2.43 µg/mL) | 7.81 µM (≈ 2.43 µg/mL) | 7.81 µM (≈ 2.43 µg/mL) | 7.81 µM (≈ 2.43 µg/mL) | 1.95 µM (≈ 0.607 µg/mL) | 1.95 µM (≈ 0.607 µg/mL) | 3.9 µM (≈ 1.21 µg/mL) | 7.81 µM (≈ 2.43 µg/mL) | 7.81 µM (≈ 2.43 µg/mL) | 7.81 µM (≈ 2.43 µg/mL) | 0.98 µM (≈ 0.305 µg/mL) | 3.91 µM (≈ 1.22 µg/mL) | 7.81 µM (≈ 2.43 µg/mL) | CC(=O)OCC1C=C(c2ccc(Br)cc2)C(=O)O1 (stereo not drawn) | MIC80 (Lichtheimia corymbifera [21]): 15.6 µM (≈ 4.86 µg/mL); MIC80 [22]: 1.95 µM (≈ 0.607 µg/mL); MIC80 [23]: 3.9 µM (≈ 1.21 µg/mL); Stability [32]: Stable; Stability [33]: < 3 h; MIC80 (Candida albicans [31]): 0.49 µM (≈ 0.152 µg/mL)
> 500 µM | > 500 µM | > 500 µM | > 500 µM | > 500 µM | > 500 µM | > 500 µM | > 500 µM | > 500 µM | > 500 µM | > 500 µM | > 500 µM | > 500 µM | > 500 µM | > 500 µM | > 500 µM | > 500 µM | > 500 µM | > 500 µM | > 500 µM | O=C1O/C(=C\COC(=O)c2ccccc2)C=C1c1ccc(Br)cc1 | MIC80 (Lichtheimia corymbifera [21]): > 500 µM; MIC80 [22]: > 500 µM; MIC80 [23]: > 500 µM; IC50 (L1210; l1210): Not Active; IC50 (HL-60; hl-60): Not Active; IC50 (CCRF-CEM [24]; ccrf-cem): Not Active; MIC80 (Candida albicans [31]): > 500 µM; IC50 (HeLa S3; hela s3): Not Active
